The record followed here is ChEMBL document CHEMBL1821666, “Anti-inflammatory principles from Cordyceps sinensis” (J Nat Prod, 2011).

In brackets after ≈: the same amount, converted by molar mass. Activity calls are given as the source filed them. No cut-off for these calls is given here.

Test [1] in a line: Antioxidant activity assessed DPPH scavenging activity. It counts as functional. In short, it runs like this:
(§1)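 DPPH free-radical scavenging was measured in a cell-free system, with IC50 determined. Constituents were also screened at 500 μM.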
(In general: The DPPH test is a chemical assay of radical scavenging.)

Test [2] can be described thus: (§2) Anti-inflammatory activity in human neutrophils assessed as inhibition of FMLP/CB-induced elastase release. It counts as functional, cell-based. To be noted: Neutrophil. In short, it runs like this:
(§3)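 Human neutrophils were activated with FMLP plus cytochalasin B (FMLP/CB). IC50 is the concentration giving 50% inhibition of the response. Values are mean ± SEM, n = 3–4.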

The nature of test [3]: Antioxidant activity assessed DPPH scavenging activity at 500 uM. It counts as functional. The gist of the method:
as §1

Test [4] can be described thus: (§4) Anti-inflammatory activity in human neutrophils assessed as inhibition of FMLP/CB-induced superoxide anion generation. It counts as functional, cell-based. To be noted: Neutrophil. In short, it runs like this:
as §3

Test [5] in a line: Anti-inflammatory activity in human neutrophils assessed as inhibition of FMLP/CB-induced superoxide anion generation at 10 ug/mL. It counts as functional. The note with it: Neutrophil. In short, it runs like this: (§5)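 Human neutrophils were activated with FMLP/CB. Percentage inhibition of the response was measured with samples at 10 μg/mL. Values are mean ± SEM, n = 3–4, and significance was tested against the control value.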

Test [6] is described as follows: Anti-inflammatory activity in human neutrophils assessed as inhibition of FMLP/CB-induced elastase release at 10 ug/mL. It counts as functional. To be noted: Neutrophil. In short, it runs like this: as §5
Test [7] relates to Neutrophil. Described as §2. It counts as functional, cell-based. The gist of the method: as §3
The test system of test [8] is Neutrophil. The description is as §4. It counts as functional, cell-based. In short, it runs like this: as §3

`O=c1c(-c2ccc(O)c(O)c2)coc2cc(O)ccc12`: it took 32 µM to reach half-maximal inhibition in test [1] (IC50). On to `CC(C)[C@@H](C)/C=C/[C@@H](C)[C@H]1CC[C@H]2C3=CC=C4C[C@@H](O[C@@H]5O[C@H](CO)[C@@H](O)[C@H](O)[C@H]5O)CC[C@]4(C)[C@H]3CC[C@]12C`, for which the IC50 (in general, the midpoint of a concentration-inhibition curve) was 5.62 µg/mL (≈ 10.1 µM) in test [2] and 5.42 µg/mL (≈ 9.7 µM) in test [4]. Further, in test [3], the inhibition – broadly, the relative decrease from the control value, in per cent – was “inactive”. Take `CC(C)C[C@@H]1NC(=O)[C@@H]2CC[C@@H](O)N2C1=O`: in test [3], the inhibition entry is “inactive”. For `CC(C)[C@@H]1NC(=O)[C@@H]2CCCN2C1=O`, the inhibition result in test [3] is “inactive”. Take `Cc1occc(=O)c1O`: the inhibition result in test [3] was “inactive”. Still for that read-out and setting: in the case of `O=C(O)c1cc2c([nH]c3ccccc32)c(-c2ccc(CO)o2)n1` it was “inactive”; in that of `O=C(O)c1ccco1`, “inactive”.

As to `O=C1C[C@H](O)[C@@H](CO)O1`, the inhibition entry in test [3] was “inactive”. Still for that read-out and setting: in the case of `O=C1N[C@@H](Cc2ccc(O)cc2)C(=O)N2CCC[C@@H]12` it was “inactive”. `O=C1N[C@@H](Cc2ccccc2)C(=O)N2CCC[C@@H]12`: in test [3], the inhibition entry was “inactive”. `O=C1O[C@H]([C@@H](O)CO)C(O)=C1O` [ASCORBIC ACID]: the IC50 in test [1] worked out at 38.6 µM. Take `O=c1c(-c2ccc(O)cc2)coc2cc(O)ccc12` [DAIDZEIN]: the inhibition entry in test [3] was “inactive”. Further, in test [4], the IC50 worked out at 6.19 µg/mL (≈ 24.3 µM).

Regarding `COc1cc(/C=C/C(=O)O[C@H]2CC[C@]34C[C@]35CC[C@]3(C)[C@@H]([C@H](C)CCC=C(C)C)CC[C@@]3(C)[C@@H]5CC[C@H]4C2(C)C)ccc1O` [GAMMA ORYZANOL], the inhibition at 10 µg/mL in test [5] was 28.2%; in test [6], 41.6%. Further, in test [3], the inhibition result was “inactive”. As for `COc1ccc2c(c1)c(CC(=O)O)c(C)n2C(=O)c1ccc(Cl)cc1` [INDOMETHACIN], the results for the IC50 in test [2] and in test [4] were 32 µg/mL (≈ 89.4 µM) and 38.3 µg/mL (≈ 107 µM), respectively. In test [3], the inhibition result was “inactive”. As to `OCc1ccc(-c2nccc3c2[nH]c2ccccc23)o1` [PERLOLYRIN], the IC50 was 1.68 µg/mL (≈ 6.36 µM) in test [2] and 0.45 µg/mL (≈ 1.7 µM) in test [4]. Further, the inhibition entry in the test with Neutrophil [7] and in the test on Neutrophil [8] was “Dose-dependent effect” each time. The inhibition entry in test [3] was “inactive”.
